Laboratory results reported in ChEMBL document CHEMBL1124774, “Synthesis and biological activity of some derivatives of rifamycin P” (1990).
In brackets after ≈: the same amount, converted by molar mass.

Tests used:
Escherichia coli = test: In vitro antibacterial activity of compound against Escherichia coli SKF 12140; type: functional
Klebsiella pneumoniae = test: In vitro antibacterial activity of compound against Klebsiella pneumoniae ISM; type: functional
[1] = test system: Mycobacterium scrofulaceum; test: In vitro activity of compound against slowly growing Mycobacterium scrofulaceum 1292; type: functional
Method in brief: (§1)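 Medium was Middlebrook 7H10 agar with 2% glycerol and 10% OADC. Organisms from Loevenstein-Jensen slants were grown in 7H9 broth with 0.5% Tween and 10% OADC, adjusted to McFarland no. 1, and spotted with a multipoint inoculator. Sealed plates were incubated at 22, 30 or 37 °C for 4-20 days depending on strain.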

[2] = test system: Mycobacterium scrofulaceum; test: In vitro activity of compound against slowly growing Mycobacterium scrofulaceum 1293; type: functional; method in brief: as §1
[3] = test system: Mycobacterium scrofulaceum; test: In vitro activity of compound against slowly growing Mycobacterium scrofulaceum 1297; type: functional; method in brief: as §1
[4] = test system: Mycobacterium scrofulaceum; test: In vitro activity of compound against slowly growing Mycobacterium scrofulaceum 1301; type: functional; method in brief: as §1
[5] = test system: Mycolicibacterium smegmatis; test: In vitro activity of compound against rapidly growing Mycobacterium smegmatis 139; type: functional; method in brief: as §1
[6] = test system: Mycolicibacterium smegmatis; test: In vitro activity of compound against rapidly growing Mycobacterium smegmatis 1442; type: functional; method in brief: as §1
[7] = test system: Mycolicibacterium smegmatis; test: In vitro activity of compound against rapidly growing Mycobacterium smegmatis 31; type: functional; method in brief: as §1
Mycobacterium xenopi [8] = test: In vitro activity compound against slowly growing Mycobacterium xenopi 1446; type: functional; method in brief: as §1
Mycobacterium xenopi [9] = test: In vitro activity of compound against slowly growing Mycobacterium xenopi 554; type: functional; method in brief: as §1
Mycobacterium xenopi [10] = test: In vitro activity of compound against slowl growingy Mycobacterium xenopi 555; type: functional; method in brief: as §1
Mycolicibacterium phlei [11] = test: In vitro activity of compound against rapidly growing Mycobacterium phlei 141; type: functional; method in brief: as §1
Mycolicibacterium phlei [12] = test: In vitro activity of compound against rapidly growing Mycobacterium phlei 1283; type: functional; method in brief: as §1
Mycolicibacterium phlei [13] = test: In vitro activity of compound against rapidly growing Mycobacterium phlei 1289; type: functional; method in brief: as §1
Mycobacterium kansasii [14] = test: In vitro activity compound against slowly growing Mycobacterium kansasii 1298; type: functional; method in brief: as §1
Mycobacterium kansasii [15] = test: In vitro activity of compound against slowly growing Mycobacterium kansasii 1299; type: functional; method in brief: as §1
Mycobacterium marinum [16] = test: In vitro activity of compound against slowly growing Mycobacterium marinum 1388; type: functional; method in brief: as §1
Mycobacterium marinum [17] = test: In vitro activity of compound against slowly growing Mycobacterium marinum 1390; type: functional; method in brief: as §1
Mycobacterium marinum [18] = test: In vitro activity of compound against slowly growing Mycobacterium marinum 1391; type: functional; method in brief: as §1
[19] = test system: Mycolicibacterium fortuitum; test: In vitro activity of compound against rapidly growing Mycobacterium fortuitum 114; type: functional; method in brief: as §1
[20] = test system: Mycolicibacterium fortuitum; test: In vitro activity of compound against rapidly growing Mycobacterium fortuitum 1285; type: functional; method in brief: as §1
[21] = test system: Mycolicibacterium fortuitum; test: In vitro activity of compound against rapidly growing Mycobacterium fortuitum 1287; type: functional; method in brief: as §1
[22] = test system: Mycolicibacterium fortuitum; test: In vitro activity compound against rapidly growing Mycobacterium fortuitum 1302; type: functional; method in brief: as §1
[23] = test system: Mycolicibacterium fortuitum; test: In vitro activity of compound against rapidly growing Mycobacterium fortuitum 140; type: functional; method in brief: as §1
[24] = test system: Mycolicibacterium fortuitum; test: In vitro activity compound against rapidly growing Mycobacterium fortuitum 1440; type: functional; method in brief: as §1
[25] = test system: Mycolicibacterium fortuitum; test: In vitro activity of compound against rapidly growing Mycobacterium fortuitum 646; type: functional; method in brief: as §1
[26] = test system: Mycolicibacterium fortuitum; test: In vitro activity of compound against rapidly growing Mycobacterium fortuitum 726; type: functional; method in brief: as §1
Mycobacterium gordonae [27] = test: In vitro activity of compound against slowly growing Mycobacterium gordonae 1294; type: functional; method in brief: as §1
Mycobacterium gordonae [28] = test: In vitro activity of compound against slowly growing Mycobacterium gordonae 1441; type: functional; method in brief: as §1
Mycobacterium kansasii [29] = test: In vitro activity compound against slowly growing Mycobacterium kansasii 1291; type: functional; method in brief: as §1
[30] = test system: Mycolicibacterium flavescens; test: In vitro activity of compound against rapidly growing Mycobacterium flavescens 1284; type: functional; method in brief: as §1
[31] = test system: Mycolicibacterium flavescens; test: In vitro activity of compound against rapidly growing Mycobacterium flavescens 1286; type: functional; method in brief: as §1
Mycobacterium marinum [32] = test: In vitro activity of compound against slowly growing Mycobacterium marinum 1392; type: functional; method in brief: as §1
Mycobacterium marinum [33] = test: In vitro activity of compound against slowly growing Mycobacterium marinum 1393; type: functional; method in brief: as §1
Mycobacterium marinum [34] = test: In vitro activity of compound against slowly growing Mycobacterium marinum 1394; type: functional; method in brief: as §1
Mycobacterium marinum [35] = test: In vitro activity of compound against slowly growing Mycobacterium marinum 1447; type: functional; method in brief: as §1
Mycobacterium avium [36] = test: 50% inhibition of the 20 Mycobacterium (MAC) avium complex clinical isolates; type: functional
Method in brief: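 Agar-dilution MICs, 2-fold dilutions over 128-0.0001 μg/mL, on Middlebrook 7H10 agar with 2% glycerol and 10% OADC. Organisms from Loevenstein-Jensen slants were grown in 7H9 broth with 0.5% Tween and 10% OADC, adjusted to McFarland no. 1, and spotted with a multipoint inoculator. Plates were sealed and incubated at 22, 30 or 37 °C for 4-20 days depending on strain.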

Neisseria gonorrhoeae = test: In vitro antibacterial activity of compound against Neisseria gonorrhoeae ISM 68/126; type: functional
Pseudomonas aeruginosa = test: In vitro antibacterial activity of compound against Pseudomonas aeruginosa ATCC 10145; type: functional
Method in brief: (§2)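 Twofold microdilution MIC in Iso-Sensitest broth over 128-0.0001 µg/mL. Inoculum was 10^4 cfu/mL, with incubation at 37 °C for 18-24 h.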

Proteus vulgaris = test: In vitro antibacterial activity of compound against Proteus vulgaris X19H ATCC 881; type: functional
[37] = test system: Staphylococcus epidermidis; test: In vitro antibacterial activity of compound against Staphylococcus epidermidis ATCC 12228; type: functional; method in brief: as §2
Streptococcus pyogenes [38] = test: Inhibitory concentration of compound against Streptococcus pyogenus septicemia in the mouse, administarted in OS route; type: functional
Method in brief: (§3)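 Male and female CD1 mice (18-22 g) were infected ip with S. pyogenes C203, with the challenge set so untreated mice died within 48 h. Groups of five received a single treatment immediately after infection. ED50 was calculated from the percentage surviving at each dose on day 10.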

Streptococcus pyogenes [39] = test: Inhibitory concentration of compound against Streptococcus pyogenus septicemia in the mouse, administarted in subcutaneous route; type: functional; conditions: sc; method in brief: as §3
Streptococcus pyogenes [40] = test: Minimum inhibitory concentration of compound against Streptococcus pyogenus septicemia in the mouse; type: functional
Streptococcus pyogenes [41] = test: In vitro antibacterial activity of compound against Streptococcus pyogenes C 203 SKF 13400; type: functional
Method in brief: (§4)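 Streptococcal MICs were run by twofold microdilution in Todd-Hewitt broth over 128-0.0001 µg/mL. Inoculum was 10^4 cfu/mL, with incubation at 37 °C for 18-24 h.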

Staphylococcus aureus = test: In vitro antibacterial activity of compound against Staphylococcus aureus Tour L 165; type: functional; method in brief: as §2
Streptococcus pneumoniae = test: In vitro antibacterial activity of compound against Streptococcus pneumoniae UC 41; type: functional; method in brief: as §4
Enterococcus faecalis = test: In vitro antibacterial activity of compound against Streptococcus faecalis ATCC 7080.; type: functional; method in brief: as §2
[42] = test system: Mycolicibacterium fortuitum; test: In vitro activity of compound against rapidly growing Mycobacterium fortuitum 645; type: functional; method in brief: as §1
Haemophilus influenzae = test: In vitro antibacterial activity of compound against Haemophilus influenzae ATCC 19418; type: functional
Mycobacterium xenopi [43] = test: In vitro activity of compound against slowly growing Mycobacterium xenopi 556; type: functional; method in brief: as §1
Mycobacterium avium [44] = test: 90% inhibition of the 20 Mycobacterium avium complex (MAC) clinical isolates
Mycobacteroides chelonae = test: In vitro activity of compound against rapidly growing Mycobacterium chelonae 1443
Mycobacterium avium [45] = test: Minimum inhibitory concentration of compound against 20 Mycobacterium avium complex (MAC) clinical isolates

CCN(CC)c1nc2c(s1)c1c(O)c3c(O)c(C)c4c(c32)C(=O)C(C)(O/C=C/C(OC)C(C)C(OC(C)=O)C(C)C(O)C(C)C(O)C(C)/C=C/C=C(/C)C(=O)N1)O4 (stereo not given)
MIC (Escherichia coli): 32 µg/mL (≈ 39.5 µM)
MIC (Klebsiella pneumoniae): 32 µg/mL (≈ 39.5 µM)
MIC [1]: 0.032 µg/mL (≈ 0.0395 µM)
MIC [2]: 0.125 µg/mL (≈ 0.154 µM)
MIC [3]: 0.063 µg/mL (≈ 0.0778 µM)
MIC [4]: 2 µg/mL (≈ 2.47 µM)
MIC [5]: 8 µg/mL (≈ 9.88 µM)
MIC [6]: 8 µg/mL (≈ 9.88 µM)
MIC [7]: 8 µg/mL (≈ 9.88 µM)
MIC (Mycobacterium xenopi [8]): 4 µg/mL (≈ 4.94 µM)
MIC (Mycobacterium xenopi [9]): 2 µg/mL (≈ 2.47 µM)
MIC (Mycobacterium xenopi [10]): 4 µg/mL (≈ 4.94 µM)
MIC (Mycolicibacterium phlei [11]): 0.032 µg/mL (≈ 0.0395 µM)
MIC (Mycolicibacterium phlei [12]): 0.125 µg/mL (≈ 0.154 µM)
MIC (Mycolicibacterium phlei [13]): 2 µg/mL (≈ 2.47 µM)
MIC (Mycobacterium kansasii [14]): 0.25 µg/mL (≈ 0.309 µM)
MIC (Mycobacterium kansasii [15]): 2 µg/mL (≈ 2.47 µM)
MIC (Mycobacterium marinum [16]): 2 µg/mL (≈ 2.47 µM)
MIC (Mycobacterium marinum [17]): 4 µg/mL (≈ 4.94 µM)
MIC (Mycobacterium marinum [18]): 1 µg/mL (≈ 1.23 µM)
MIC [19]: 16 µg/mL (≈ 19.8 µM)
MIC [20]: 16 µg/mL (≈ 19.8 µM)
MIC [21]: 2 µg/mL (≈ 2.47 µM)
MIC [22]: 2 µg/mL (≈ 2.47 µM)
MIC [23]: 16 µg/mL (≈ 19.8 µM)
MIC [24]: 16 µg/mL (≈ 19.8 µM)
MIC [25]: 32 µg/mL (≈ 39.5 µM)
MIC [26]: 32 µg/mL (≈ 39.5 µM)
MIC (Mycobacterium gordonae [27]): 0.5 µg/mL (≈ 0.617 µM)
MIC (Mycobacterium gordonae [28]): 2 µg/mL (≈ 2.47 µM)
MIC (Mycobacterium kansasii [29]): 2 µg/mL (≈ 2.47 µM)
MIC [30]: 32 µg/mL (≈ 39.5 µM)
MIC [31]: 0.25 µg/mL (≈ 0.309 µM)
MIC (Mycobacterium marinum [32]): 1 µg/mL (≈ 1.23 µM)
MIC (Mycobacterium marinum [33]): 1 µg/mL (≈ 1.23 µM)
MIC (Mycobacterium marinum [34]): 1 µg/mL (≈ 1.23 µM)
MIC (Mycobacterium marinum [35]): 1 µg/mL (≈ 1.23 µM)
MIC50 (Mycobacterium avium [36]): 2 µg/mL (≈ 2.47 µM)
MIC (Neisseria gonorrhoeae): 0.5 µg/mL (≈ 0.617 µM)
MIC (Pseudomonas aeruginosa): 8 µg/mL (≈ 9.88 µM)
MIC (Proteus vulgaris): 32 µg/mL (≈ 39.5 µM)
MIC [37]: 0.063 µg/mL (≈ 0.0778 µM)
ED50 (Streptococcus pyogenes [38]): 1.23 mg/kg
ED50 (Streptococcus pyogenes [39]): 1.62 mg/kg
MIC (Streptococcus pyogenes [40]): 0.135 µg/mL (≈ 0.167 µM)
MIC (Streptococcus pyogenes [41]): 0.125 µg/mL (≈ 0.154 µM)
MIC (Staphylococcus aureus): 0.125 µg/mL (≈ 0.154 µM)
MIC (Streptococcus pneumoniae): 0.063 µg/mL (≈ 0.0778 µM)
MIC (Enterococcus faecalis): 2 µg/mL (≈ 2.47 µM)
MIC [42]: 2 µg/mL (≈ 2.47 µM)
MIC (Haemophilus influenzae): 0.5 µg/mL (≈ 0.617 µM)
MIC (Mycobacterium xenopi [43]): 4 µg/mL (≈ 4.94 µM)
MIC90 (Mycobacterium avium [44]): 2 µg/mL (≈ 2.47 µM)
MIC (Mycobacteroides chelonae): > 128 µg/mL
MIC (Mycobacterium avium [45]): 0.5 µg/mL (≈ 0.617 µM)
